Results taken from ChEMBL document CHEMBL3621107, “Ring fusion strategy for synthesis and lead optimization of sulfur-substituted anthra[1,2-c][1,2,5]thiadiazole-6,11-dione derivatives as promising scaffold of antitumor agents” (Eur J Med Chem, 2015).

Tests used:
[1] = tested on: DU-145; test: Cytotoxicity against human DU145 cells assessed as cell growth at 10 uM after 48 hrs by SRB assay relative to control; assay type: functional; details: DU-145, 48 h, read-out: Activity
Outline: (§1)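 First-stage NCI-60 screen by the NCI Developmental Therapeutics Program. Each compound was tested once at a single concentration of 10 μM against the 60-cell-line panel. Growth percentage was reported for each cell line.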

[2] = tested on: HOP-92; test: Cytotoxicity against human HOP92 cells assessed as cell growth at 10 uM after 48 hrs by SRB assay relative to control; assay type: functional; details: HOP-92, 48 h, read-out: Activity; outline: as §1
[3] = tested on: UACC-62; test: Cytotoxicity against human UACC62 cells assessed as cell growth at 10 uM after 48 hrs by SRB assay relative to control; assay type: functional; details: UACC-62, 48 h, read-out: Activity
Outline: (§2)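 NCI-60 one-dose screen run by NCI DTP: each cell line exposed to a single 10 µM dose, and percentage growth recorded against untreated growth.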

[4] = tested on: UACC-257; test: Cytotoxicity against human UACC257 cells assessed as cell growth at 10 uM after 48 hrs by SRB assay relative to control; assay type: functional; details: UACC-257, 48 h, read-out: Activity; outline: as §2
[5] = tested on: Malme-3M; test: Cytotoxicity against human MALME-3M cells assessed as cell growth at 10 uM after 48 hrs by SRB assay relative to control; assay type: functional; details: read-out: Activity; outline: as §1
[6] = tested on: SNB-75; test: Cytotoxicity against human SNB75 cells assessed as cell growth at 10 uM after 48 hrs by SRB assay relative to control; assay type: functional; details: SNB-75, 48 h, read-out: Activity; outline: as §2
[7] = tested on: MOLT-4; test: Cytotoxicity against human MOLT4 cells assessed as cell growth at 10 uM after 48 hrs by SRB assay relative to control; assay type: functional; details: MOLT-4, 48 h, read-out: Activity
Outline: (§3)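 First-stage NCI DTP one-dose screen against the 60 human tumour cell line panel. Compounds were tested at a single 10 μM level, and results are given as growth percentage.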

[8] = tested on: COLO 205; test: Cytotoxicity against human COLO205 cells assessed as cell growth at 10 uM after 48 hrs by SRB assay relative to control; assay type: functional; details: COLO 205, 48 h, read-out: Activity; outline: as §1
[9] = tested on: SK-MEL-5; test: Cytotoxicity against human SK-MEL-5 cells assessed as cell growth at 10 uM after 48 hrs by SRB assay relative to control; assay type: functional; details: SK-MEL-5, 48 h, read-out: Activity; outline: as §3
[10] = tested on: MCF7; test: Cytotoxicity against human MCF7 cells assessed as cell growth at 10 uM after 48 hrs by SRB assay relative to control; assay type: functional; details: MCF7, 48 h, read-out: Activity; outline: as §1
[11] = tested on: CAKI-1; test: Cytotoxicity against human Caki1 cells assessed as cell growth at 10 uM after 48 hrs by SRB assay relative to control; assay type: functional; details: CAKI-1, 48 h, read-out: Activity; outline: as §1
[12] = tested on: HCT-116; test: Cytotoxicity against human HCT116 cells assessed as cell growth at 10 uM after 48 hrs by SRB assay relative to control; assay type: functional; details: HCT-116, 48 h, read-out: Activity; outline: as §1
[13] = tested on: BT-549; test: Cytotoxicity against human BT549 cells assessed as cell growth at 10 uM after 48 hrs by SRB assay relative to control; assay type: functional; details: BT-549, 48 h, read-out: Activity; outline: as §1
[14] = Cytotoxicity against human Hs578T cells assessed as cell growth at 10 uM after 48 hrs by SRB assay relative to control; assay type: functional; details: Hs-578T, read-out: Activity; outline: as §1
[15] = tested on: TK-10; test: Cytotoxicity against human TK10 cells assessed as cell growth at 10 uM after 48 hrs by SRB assay relative to control; assay type: functional; details: TK-10, 48 h, read-out: Activity; outline: as §2
[16] = tested on: NCI-H460; test: Cytotoxicity against human NCI-H460 cells assessed as cell growth at 10 uM after 48 hrs by SRB assay relative to control; assay type: functional; details: NCI-H460, 48 h, read-out: Activity; outline: as §3
[17] = tested on: IGROV-1; test: Cytotoxicity against human IGROV1 cells assessed as cell growth at 10 uM after 48 hrs by SRB assay relative to control; assay type: functional; details: IGROV-1, 48 h, read-out: Activity; outline: as §1
[18] = tested on: HCC 2998; test: Cytotoxicity against human HCC2998 cells assessed as cell growth at 10 uM after 48 hrs by SRB assay relative to control; assay type: functional; details: HCC 2998, 48 h, read-out: Activity; outline: as §1
[19] = tested on: PC-3; test: Cytotoxicity against human PC3 cells after 48 hrs by SRB assay; assay type: functional, cell-based; details: PC-3, 48 h
Outline: (§4)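 Second-stage NCI-60 panel run by the NCI Developmental Therapeutics Program, covering nine tumour subpanels. Five concentrations were tested: 0.01, 0.1, 1, 10 and 100 μM. Percentage growth at each level was plotted against log10 drug concentration. GI50, TGI and LC50 were read from these dose-response curves. Subpanel MID values were divided into the full-panel MID to give selectivity ratios.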

[20] = tested on: UO-31; test: Cytotoxicity against human UO31 cells assessed as cell growth at 10 uM after 48 hrs by SRB assay relative to control; assay type: functional; details: UO-31, 48 h, read-out: Activity; outline: as §2
[21] = tested on: LOX IMVI; test: Cytotoxicity against human LOXIMVI cells assessed as cell growth at 10 uM after 48 hrs by SRB assay relative to control; assay type: functional; details: read-out: Activity; outline: as §1
[22] = tested on: SF-539; test: Cytotoxicity against human SF539 cells assessed as cell growth at 10 uM after 48 hrs by SRB assay relative to control; assay type: functional; details: SF-539, 48 h, read-out: Activity; outline: as §3
[23] = tested on: OVCAR-5; test: Cytotoxicity against human OVCAR5 cells after 48 hrs by SRB assay; assay type: functional; details: OVCAR-5, 48 h; outline: as §4
[24] = tested on: MDA-MB-468; test: Cytotoxicity against human MDA-MB-468 cells assessed as cell growth at 10 uM after 48 hrs by SRB assay relative to control; assay type: functional; details: MDA-MB-468, 48 h, read-out: Activity; outline: as §3
[25] = tested on: NCI-H522; test: Cytotoxicity against human NCI-H522 cells assessed as cell growth at 10 uM after 48 hrs by SRB assay relative to control; assay type: functional; details: NCI-H522, 48 h, read-out: Activity; outline: as §3
[26] = tested on: T47D; test: Cytotoxicity against human T47D cells assessed as cell growth at 10 uM after 48 hrs by SRB assay relative to control; assay type: functional; details: read-out: Activity; outline: as §2
[27] = Cytotoxicity against human EKVX cells assessed as cell growth at 10 uM after 48 hrs by SRB assay relative to control; assay type: functional; details: read-out: Activity; outline: as §1
[28] = tested on: NCI-H23; test: Cytotoxicity against human NCI-H23 cells assessed as cell growth at 10 uM after 48 hrs by SRB assay relative to control; assay type: functional; details: NCI-H23, 48 h, read-out: Activity; outline: as §3
[29] = tested on: SR; test: Cytotoxicity against human SR cells assessed as cell growth at 10 uM after 48 hrs by SRB assay relative to control; assay type: functional; details: read-out: Activity; outline: as §2
[30] = tested on: OVCAR-4; test: Cytotoxicity against human OVCAR4 cells assessed as cell growth at 10 uM after 48 hrs by SRB assay relative to control; assay type: functional; details: OVCAR-4, 48 h, read-out: Activity; outline: as §3
[31] = tested on: NCI-H322M; test: Cytotoxicity against human NCI-H322M cells assessed as cell growth at 10 uM after 48 hrs by SRB assay relative to control; assay type: functional; details: read-out: Activity; outline: as §3

SMILES	growth at 10 µM [3]	growth at 10 µM [4]	growth at 10 µM [5]	growth at 10 µM [6]	growth at 10 µM [8]	growth at 10 µM [9]	growth at 10 µM [10]	growth at 10 µM [12]	growth at 10 µM [13]	growth at 10 µM [15]	growth at 10 µM [17]	growth at 10 µM [18]	IC50 [19]	growth at 10 µM [20]	growth at 10 µM [21]	growth at 10 µM [22]	growth at 10 µM [24]	growth at 10 µM [25]	growth at 10 µM [26]	growth at 10 µM [28]	other results
O=C1c2ccccc2C(=O)c2c1cc(Sc1ccccc1Br)c1nsnc21	39.6%	4.75%	35.3%	47.2%	97.4%	46.3%	-6.39%	16.6%	52.2%	76.5%	27.9%	78.4%	5.76 µM	56.1%	-15.3%	-5.66%	-79.9%	30.8%	-33%	18%	growth at 10 µM [1]: 50.6%; growth at 10 µM [2]: 37.6%; growth at 10 µM [7]: 29.7%; growth at 10 µM [11]: 29.7%; growth at 10 µM [14]: 54.2%; growth at 10 µM [16]: 58.2%; GI50 [23]: 3.44 µM; LC50 [23]: > 50 µM; TGI [23]: > 50 µM; growth at 10 µM [27]: 77.7%; growth at 10 µM [29]: 2.94%
O=C1c2ccccc2C(=O)c2c1cc(Sc1cccc(Cl)c1)c1nsnc21	-65%	-84.6%	-86.6%	26.1%	106%	19%	-69.4%	-67.8%	36.2%	53.8%	-13.5%	102%	5.64 µM	-74.8%	-59.2%	-52.7%	-79.2%	7.18%	-42.3%	-26.9%	growth at 10 µM [11]: -3.69%; GI50 [23]: 2.74 µM; LC50 [23]: 68.2 µM; TGI [23]: 6.08 µM; growth at 10 µM [27]: 43.6%
O=C1c2ccccc2C(=O)c2c1cc(SCc1ccc(Cl)cc1)c1nsnc21	102%	78.7%	86.4%	63.4%	99.9%	89.6%	83%	115%	115%	122%	84.2%	103%	> 15 µM	68.5%	86.7%	98%	83.4%	82.6%	83.8%	82.1%	growth at 10 µM [1]: 115%; growth at 10 µM [7]: 22.7%; growth at 10 µM [14]: 88.6%; growth at 10 µM [16]: 105%; growth at 10 µM [30]: 84.2%; growth at 10 µM [31]: 94.1%; growth at 10 µM [29]: 63.7%
